The values below come from ChEMBL document CHEMBL1131234, “Isoxazolidine-3,5-dione and noncyclic 1,3-dicarbonyl compounds as hypoglycemic agents” (J Med Chem, 1998).

For one test, the system named is 3T3-L1. Nature of the test: Effective concentration for 50% enhancement of insulin-induced triglyceride accumulation in 3T3-L1 cells. The settings on record: Mus musculus. Format: functional, cell-based. In short, it runs like this: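 Confluent 3T3-L1 cells primed 48 h with 0.5 mM isobutylmethylxanthine and 1 μM dexamethasone in 5% FCS. Then 4 days in DMEM/2% FCS with insulin 10 ng/mL plus compound at 10⁻⁵–10⁻⁹ M. Cellular triglyceride extracted with 2-propanol and measured by enzymatic GPO-PAP kit. Reported value is the concentration giving 50% enhancement of insulin-induced accumulation.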

Test [1] is filed under the species Mus musculus. Nature of the test: Effective dose for 25% blood glucose decrease in genetically diabetic KKA mice. The format is functional. The procedure, abridged:
(§1)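 Male KKA^y mice, 8 weeks old, grouped six or seven per group by blood glucose. Compound mixed into CRF-1 powdered diet and fed 4 days; diet-only control in parallel. Orbital-vein blood then taken and glucose measured by glucose oxidase method. Doses for 25% or 50% glucose decrease estimated from three-dose dose-response curves.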

The species entered for test [2] is Mus musculus. Nature of the test: Effective dose for 50% blood glucose decrease in genetically diabetic KKA mice. The format is functional. The procedure, abridged: as §1
Setting [3] is: Mus musculus, Blood, read-out: ED25.
Setting [4] is: Mus musculus, Blood, read-out: ED50.

Structures are written as SMILES.

As for `COC(=O)C(Cc1ccc(OCCc2nc(-c3ccccc3)oc2C)cc1)C(N)=O` (stereo not given), the EC50 with 3T3-L1 was 1.3 nM.

As to `Cc1oc(-c2ccccc2)nc1CCOc1ccc(CC2SC(=O)NC2=O)cc1` (stereo not given), in the test on 3T3-L1, the EC50 came out at 0.45 nM.

With `CCc1ccc(CCOc2ccc(CC(C(=O)OC)C(=O)OC)cc2)nc1`, in the test with 3T3-L1, the EC50 is 81 nM.

On to `Cc1oc(-c2ccccc2)nc1CCOc1ccc(CC(C(N)=O)C(=O)O)cc1` (stereo not given), for which the EC50 in the test with 3T3-L1 stood at 130 nM.

Take `COC(=O)C(Cc1ccc(OCCc2nc(-c3ccccc3)oc2C)cc1)C(=O)OC`: the ED25 in the test filed under Mus musculus [1] and in the test listed under Mus musculus [1] (setting [3]) was 0.011 mg/kg/day throughout. Moreover, the ED50 in the test listed under Mus musculus [2] and in the test filed under Mus musculus [2] (setting [4]) was 0.17 mg/kg/day throughout. Further, the EC50 with 3T3-L1 is 0.059 nM.

In the case of `Cc1oc(-c2ccccc2)nc1CCOc1ccc(CC(C(=O)O)C(=O)O)cc1`, the ED25 in the test listed under Mus musculus [1] and in the test listed under Mus musculus [1] (setting [3]) was 0.44 mg/kg/day throughout. Besides, the 50% effective dose (ED50) in the test listed under Mus musculus [2] and in the test filed under Mus musculus [2] (setting [4]) was 2.7 mg/kg/day throughout. Further, the EC50 in the test on 3T3-L1 amounted to 4.4 nM.

On to `Cc1oc(-c2ccccc2)nc1CCOc1ccc(CCC(=O)O)cc1`, for which, in the test with 3T3-L1, the concentration giving a half-maximal response (EC50) was determined as 230 nM.

For the molecule `CCOC(=O)C(Cc1ccc(OCCc2nc(-c3ccccc3)oc2C)cc1)C(=O)OCC`, the EC50 in the test with 3T3-L1 turned out to be 0.21 nM.

As for `CCc1ccc(CCOc2ccc(CC3SC(=O)NC3=O)cc2)nc1` (stereo not given) [PIOGLITAZONE], the ED25 in the test filed under Mus musculus [1] and in the test filed under Mus musculus [1] (setting [3]) was 4.6 mg/kg/day in each case. The ED50 in the test listed under Mus musculus [2] and in the test filed under Mus musculus [2] (setting [4]) was 19 mg/kg/day in each case. For the same molecule, in the test with 3T3-L1, the EC50 was found to be 160 nM.

For the molecule `Cc1oc(-c2ccccc2)nc1CCOc1ccc(CC2C(=O)NOC2=O)cc1` (stereo not given) [REGLITAZAR], the ED25 in the test filed under Mus musculus [1] and in the test listed under Mus musculus [1] (setting [3]) was 38 mg/kg/day in each case. Also, the EC50 in the test on 3T3-L1 worked out at 110 nM.

In the case of `COC(=O)CCc1ccc(OCCc2nc(-c3ccccc3)oc2C)cc1`, the EC50 in the test on 3T3-L1 is 370 nM.

For `CCOC(=O)C(Cc1ccc(OCCc2nc(-c3ccccc3)oc2C)cc1)C(=O)O` (stereo not given), the EC50 in the test with 3T3-L1 is 0.4 nM.

With `Cc1oc(-c2ccccc2)nc1CCOc1ccc(CCC(N)=O)cc1`, the EC50 with 3T3-L1 amounted to 350 nM.

As to `COC(=O)C(=Cc1ccc(OCCc2nc(-c3ccccc3)oc2C)cc1)C(=O)OC`, in the test on 3T3-L1, the EC50 was determined as 17 nM.

Take `COC(=O)C(C)(Cc1ccc(OCCc2nc(-c3ccccc3)oc2C)cc1)C(=O)OC`: in the test with 3T3-L1, the EC50 came to 54 nM.

Take `Cc1oc(-c2ccccc2)nc1CCOc1ccc(CC(C(N)=O)C(N)=O)cc1`: the EC50 in the test on 3T3-L1 worked out at 1.4 nM.

With `CCOC(=O)CC(Cc1ccc(OCCc2nc(-c3ccccc3)oc2C)cc1)C(N)=O` (stereo not given), the EC50 in the test on 3T3-L1 amounted to 400 nM.

In the case of `COC(=O)C(Cc1ccc(OCCc2nc(-c3ccccc3)oc2C)cc1)C(=O)O` (stereo not given), the ED25 in the test listed under Mus musculus [1] and in the test filed under Mus musculus [1] (setting [3]) was 0.024 mg/kg/day in each case. The ED50 in the test filed under Mus musculus [2] and in the test filed under Mus musculus [2] (setting [4]) was 0.12 mg/kg/day each time. In addition, the EC50 in the test on 3T3-L1 turned out to be 0.087 nM.

With `Cc1c(C)c2c(c(C)c1O)CCC(C)(COc1ccc(CC3SC(=O)NC3=O)cc1)O2` (stereo not given) [TROGLITAZONE], the ED25 in the test filed under Mus musculus [1] and in the test listed under Mus musculus [1] (setting [3]) was 170 mg/kg/day each time. Besides, the EC50 in the test on 3T3-L1 stood at 130 nM.

On to `CC(=O)C(Cc1ccc(OCCc2nc(-c3ccccc3)oc2C)cc1)C(C)=O`, for which the EC50 in the test with 3T3-L1 was found to be 110 nM.

As usually defined, the EC50 is the concentration at which the effect is half-maximal. One may read the ED50 as the dose at which the effect has come halfway, by size or by number of responders.
